The text below walks through data of ChEMBL document CHEMBL1155641, “Cytotoxic cembrenolides and steroids from the formosan soft coral Sarcophyton crassocaule” (2000).

The structures appear in SMILES notation. Values after ≈ are worked out from the molar mass of the structure shown.

What all share (format): functional
Common to all, as to conditions: read-out: ED50 (the source's name)

The test system of one assay is A549. Put plainly: Cytotoxicity against human A549 cells. A digest of the protocol: (§1)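 Human A549 lung adenocarcinoma and HT-29 colon adenocarcinoma cell lines from the American Type Culture Collection. Cytotoxicity assay run per a previously described procedure.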
The next assay relates to P388. Put plainly: Cytotoxicity against mouse P388 cells. The procedure, abridged:
(§2)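 Human KB epidermoid carcinoma and mouse P-388 lymphocytic leukemia cells came from an academic laboratory (University of Illinois at Chicago). Cytotoxicity assay run per a previously described procedure.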

A further assay deals with KB. Put plainly: Cytotoxicity against human KB cells. The procedure, abridged: as §2
The subject of another assay is HT-29. Put plainly: Cytotoxicity against human HT29 cells. The procedure, abridged: as §1

As for `C=C1C(=O)O[C@H]2[C@H]1C[C@@H]1O[C@@]1(C)CC/C=C(\C)CC/C=C(\C)[C@@H]2OC(C)=O`, the EC50 with A549 stood at 4.66 µg/mL (≈ 12.4 µM); in the assay on P388, 0.38 µg/mL (≈ 1.01 µM); in the assay with KB, 7.39 µg/mL (≈ 19.7 µM); with HT-29, 5.67 µg/mL (≈ 15.1 µM).

As for `CC(C)[C@@H](C)CC[C@@H](C)[C@H]1CC[C@H]2[C@@H]3C[C@@H](O)[C@@]4(O)C[C@@H](O)CC[C@]4(C)[C@H]3CC[C@]12C`, the EC50 in the assay with A549 was found to be 6.26 µg/mL (≈ 14.4 µM); with P388, 0.14 µg/mL (≈ 0.322 µM); in the assay on KB, 5.38 µg/mL (≈ 12.4 µM); in the assay with HT-29, 8.35 µg/mL (≈ 19.2 µM).

With `CC(=O)OC(C)(C)[C@H](C)CC[C@@H](C)[C@H]1CC[C@H]2[C@@H]3C[C@@H](O)[C@@]4(O)C[C@@H](O)CC[C@]4(C)[C@H]3CC[C@]12C`, the EC50 in the assay on A549 stood at 22.4 µg/mL (≈ 45.5 µM); with P388, 3.96 µg/mL (≈ 8.04 µM); in the assay on KB, 26.8 µg/mL (≈ 54.5 µM); in the assay with HT-29 it was 4.32 µg/mL (≈ 8.77 µM).

Turning to `C=C1C(=O)O[C@H]2/C=C(\C)CC[C@H](OC(C)=O)[C@@]3(C)CC[C@H](OO3)/C(C)=C\C[C@@H]12` [DENTICULATOLIDE], the EC50 with A549 amounted to 6.46 µg/mL (≈ 16.5 µM); with P388 it was 0.15 µg/mL (≈ 0.384 µM); in the assay with KB, 6.29 µg/mL (≈ 16.1 µM); in the assay with HT-29, 5.78 µg/mL (≈ 14.8 µM).

Consider `C=C1C(=O)O[C@@H]2C/C(C)=C/CC/C(C)=C/CC[C@]3(C)O[C@H]3C[C@@H]12` [SARCOCRASSOLIDE], for which the EC50 in the assay with A549 came to 8.31 µg/mL (≈ 26.3 µM); in the assay with P388, 0.16 µg/mL (≈ 0.506 µM); in the assay on KB, 9.15 µg/mL (≈ 28.9 µM); in the assay with HT-29, 7.55 µg/mL (≈ 23.9 µM).
